Published values pooled from the literature.
Lines come from different studies, so protocols differ.
Target: Serine/threonine-protein kinase PRP4 homolog (PRPF4B, Homo sapiens, UniProt Q13523)

With `O=C(c1ccc(Nc2ncc(Cl)c(-c3cc4ccccc4s3)n2)cc1)N1CCC(N2CCCC2)CC1` the remaining binding was 3.7% (binding; competition with immobilised ligand; 1 µM).
`CNC(=O)[C@@H]1CC[C@@H](n2c(-c3ccc4cnccc4c3)nc3ccc(C(=O)NCc4cccc(C(N)=O)c4)cc32)C1` has a remaining binding of 100% (binding; competition with immobilised ligand; 1 µM).
For `O=C(NCc1ncc(C(F)(F)F)cc1Cl)c1ccc2c(c1)C1(CCS(=O)(=O)CC1)[C@@H](C1CC1)N2S(=O)(=O)c1ccc(F)cc1`, the remaining binding was 84% (cell-free assay; competition with immobilised ligand; 1 µM).
`C[C@@H](c1ccc(-n2cnc3c(N)ncnc32)cc1)N1CCc2nn(C)c(Cc3ccccc3)c2C1=O` has a remaining binding of 100% (binding; competition with immobilised ligand; 0.1 µM).
With `C[C@@H]1CN(c2cc(-c3n[nH]c4ccc(OC5(C)CC5)cc34)ncn2)C[C@H](C)O1` the remaining binding was 83% (cell-free assay; competition with immobilised ligand; 0.1 µM).
For `CN(C)c1ncc(F)c(-c2cnn3ncccc23)n1`, the remaining binding was 100% (binding; 1 µM).
`O=C(Nc1c[nH]nc1C(=O)NC1CCNCC1)c1cc(F)cc(F)c1` has a remaining binding of 82% (binding; competition with immobilised ligand; 1 µM).
With `Cc1cnc(Nc2ccc(C(=O)N3CCC(N4CCCC4)CC3)cc2)nc1-c1cc2ccccc2s1` the remaining binding was 5.2% (binding; competition with immobilised ligand; 1 µM).
`CC1CCCN1c1nccc(-c2cnn3ncccc23)n1` (stereo not shown) has a remaining binding of 100% (binding; 1 µM).
`FC(F)(F)c1ccc2c(c1)nc(-c1cccnc1)n2C1CC1` gave a remaining binding of 98% (cell-free assay; competition with immobilised ligand; 1 µM).
`C[C@H]1CCN(c2nccc(-c3cnn4ncccc34)n2)C1` has a remaining binding of 53% (binding; 1 µM).
For `CC(C)(O)c1cncc(-c2nc3ccc(F)cc3n2C2CC2)c1`, the remaining binding was 58% (cell-free assay; competition with immobilised ligand; 1 µM).
The remaining binding of `O=C(c1ccc(Nc2ncc(Cl)c(-c3ccc(Cl)s3)n2)cc1)N1CCC(N2CCCC2)CC1` is reported as 19% (binding; competition with immobilised ligand; 1 µM).
`CN(c1nccc(-c2cnn3ncccc23)n1)C1CC1` gave a remaining binding of 100% (binding; 1 µM).
With `CS(=O)(=O)N1CCCC(NC(=O)[C@H](CCC2CCCCC2)NC(=O)c2ccc(CNc3ncnc4c3nnn4-c3ccccc3)cc2)C1` (stereo partly shown) the remaining binding was 60% (cell-free assay; competition with immobilised ligand; 0.1 µM).
With `c1cnn2ncc(-c3ccnc(N4CCC45COC5)n3)c2c1` the remaining binding was 84% (binding; 1 µM).
With `CN1CCN(c2cnc3c(C4CCN(C(=O)c5ccc(OC(F)(F)F)cc5N)CC4)ncnc3c2)CC1` the remaining binding was 100% (cell-free assay; competition with immobilised ligand; 1 µM).
For `COc1cnc(Nc2cccc(S(N)(=O)=O)c2)nc1N1CCN(c2ccccc2)C(=O)C1`, the remaining binding was 100% (binding; competition with immobilised ligand; 1 µM).
For `N[C@H]1CCN(c2nccc(-c3cnn4ncccc34)n2)C1`, the remaining binding was 82% (binding; 1 µM).
For `Nc1ncc2c(n1)-c1c([nH]c3ccc(C#CC4CC4)cc13)CCCC2`, the remaining binding was 80% (binding; competition with immobilised ligand; 1 µM).
`F[C@@H]1CCN(c2nccc(-c3cnn4ncccc34)n2)C1` gave a remaining binding of 100% (binding; 1 µM).
`O=C(NCCCC1CCCCC1)c1ccc(CNC(=O)c2cnn(-c3ccccc3)c2C(F)(F)F)cc1` has a remaining binding of 100% (cell-free assay; competition with immobilised ligand; 0.1 µM).
